Experimental data: PubChem BioAssay AID449763 (Sanford-Burnham Center for Chemical Genomics, 2010)
Among all 330,000 compounds or so, about 1,100 (0.33%) were called active.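 The calls were made as follows: active = at 10 µM dose, activation of 40% or more, normalized to positive control; inactive = the rest.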 Many of the other results were omitted from the sample, so actives are more common in it than they were.

Experiment: PERK-eIF2a-CHOP pathway stimulators – cell-based, CHO-CHOP luciferase reporter, luminescence, uHTS, primary screen (AID 449763);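 also: 100% = tunicamycin at 10 µg/mL and 0% = DMSO alone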
Settings: UPR activation, at 10 µM, hits give high values, percent of tunicamycin response over DMSO baseline
Procedure, shortened: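 Test system: CHO CHOP reporter cells. Input: 500 CHO-CHOP cells per well. Medium: F12 with 10% FBS. Technique: luciferase luminescence. Measure: percent activation relative to tunicamycin control. Dosing: 10 µM compound, 0.5% DMSO. Timing: 16-18 h cell attachment, then 6 h compound exposure, 37 °C.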

SMILES | activation
CCOCCCn1c(NN)nc2ccccc2c1=O | 1.17% (inactive)
Cc1cc(NC(=O)CS(=O)(=O)c2cn(C)c3ccccc23)no1 | 1.58% (inactive)
Nc1nc(COC(=O)CCC(=O)c2ccc(Cl)cc2)nc(Nc2ccccc2)n1 | 0.238% (inactive)
COc1ccc(-c2ccc(Nc3ccc(S(=O)(=O)N4CCCC4)cc3)nn2)cc1OC | 3.88% (inactive)
CCn1nc(C)c(CNC(=O)C2CCC(=O)N(Cc3cccc(F)c3)C2)c1C (stereo unspecified) | 0.585% (inactive)
Cc1ccc(S(=O)(=O)c2nnn3c2nc(N2CCN(c4ccccn4)CC2)c2ccccc23)cc1 | 1.19% (inactive)
O=C(COc1ccccc1O)NC1CCCC1 | 3.04% (inactive)
O=C(NCc1ccc(Cl)cc1)c1cc(=O)nc2sc(-c3ccccc3)nn12 | -2.04% (inactive)
N#Cc1ccc(Oc2ccc(C(F)(F)F)cc2NC(=O)c2ccc(F)cc2)cc1 | -0.147% (inactive)
Cc1ccc(NC(=O)C(=O)NCc2ccc(/C=N/NC(=O)c3c(C)nc4cc(C)ccn34)o2)cc1 | 4.97% (inactive)
CCOC(=O)CN(C(=O)CN1CCOCC1)c1ccc(Br)cc1 | -1.27% (inactive)
Clc1ccc(CN2CCCCCC2)cc1Cl | 0.707% (inactive)
CCOc1ccc(N2C(=O)CC(N(O)c3ccccc3)C2=O)cc1 (stereo unspecified) | 185% (active)
CC(C)[C@H](NC(=O)N1c2ccccc2NC(=O)[C@@H]1C(C)C)C(=O)N[C@H](C(=O)O)c1ccccc1 | -2.11% (inactive)
CCN(Cc1ccccc1)C(=O)CCS(=O)(=O)c1ccc2c(c1)oc(=O)n2C | -2.75% (inactive)
O=C(Nc1ccc(-n2ccnc2P(=O)(O)c2ccccc2)cc1)c1ccccc1Br | -1.3% (inactive)
Cn1c(SCc2ccc(F)cc2)nnc1-c1ccncc1 | 1.85% (inactive)
COc1cccc(/C=N/NC(=O)CNC(=O)c2ccc(S(=O)(=O)N3CCOCC3)cc2)c1OC | 3.45% (inactive)
N#Cc1cccc(NC(=O)COC(=O)c2ccccc2C(=O)c2ccc(Cl)c([N+](=O)[O-])c2)c1 | 105% (active)
COc1ccc(NC(=O)c2nc(-n3nc(C)cc3C)ccc2Cl)cc1Cl | -0.184% (inactive)
NS(=O)(=O)c1ccc(CCNS(=O)(=O)c2cccc3cccnc23)cc1 | 0.112% (inactive)

SMILES | activation
COc1ccccc1N=C(C)C1=C(O)COC1=O | -0.0733% (inactive)
Cc1ccc(CS(=O)(=O)c2ncc(Cl)c(C(=O)Nc3nnc(C)s3)n2)cc1 | 26.4% (inactive)
Cc1cc(N/N=C\c2ccc(Br)cc2)nc(-n2nc(C)cc2C)n1 | 49.5% (active)
COc1ccc(-n2cc(CNC3CCOCC3)c(-c3cccc(F)c3)n2)cc1 | 0.961% (inactive)
CCc1ccccc1NC(=O)[C@@H]1CCC(=O)N1C1OC(=O)c2c1ccc(OC)c2OC (stereo partly specified) | -1.13% (inactive)
COc1ccc2c(c1OC)C(=O)OC2Nc1nc(-c2ccccc2)cs1 (stereo unspecified) | 41.7% (active)
CC(CCn1cccn1)NC(=O)CCc1nnc(CCc2ccccc2)o1 (stereo unspecified) | -1.47% (inactive)
Cc1cccc(-n2ncc(Cl)c(Cl)c2=O)c1 | 49.1% (active)
O=C1Nc2ccc(Br)cc2/C1=N/N=C/C1=C(N2CCOCC2)C(=C\c2ccccc2)/CC1 | 46.3% (active)
CCn1c(SCc2ccccc2)nc2cc(OC)c(OC)cc2c1=O | -0.179% (inactive)
O=C1CCN(C(=O)Nc2ccccc2)N1 | -2.23% (inactive)
Cc1c(NC(=O)CSc2cccc3cccnc23)c(=O)n(-c2ccccc2)n1C | 163% (active)
CCOC(=O)CCc1c(C)c(C#N)c2[nH]c3ccccc3n2c1=O | -1.06% (inactive)
Cc1ccc(CNC(=O)COC(=O)C2CCC2)cc1 | 0.475% (inactive)
COc1ccc(NC2CC(=O)N(C)C2=O)cc1 (stereo unspecified) | -2.21% (inactive)
Cc1nn(CC#N)c(=O)n1N(C)c1ncc(C(F)(F)F)cc1Cl | -1.47% (inactive)
O=C1CC(c2ccccc2)CC(O)=C1C=NCCN1CCOCC1 (stereo unspecified) | -2.31% (inactive)
CCCc1nn(C)c2c(=O)[nH]c(-c3cc(S(N)(=O)=O)ccc3OCC)nc12 | 0.336% (inactive)
O=[N+]([O-])c1ccc(C=Nc2ccc(Cl)cc2Cl)s1 | 112% (active)
CCc1nnc(NC(=O)CSc2nnnn2-c2cccc(C(C)=O)c2)s1 | -1.47% (inactive)
COc1ccccc1P(=O)(c1ccccc1)c1ccccc1NC(C)=O (stereo unspecified) | -0.343% (inactive)

SMILES | activation
COc1ccccc1C(=O)NCc1nnc(SC(C)C(=O)Nc2nccs2)n1C (stereo unspecified) | -1.66% (inactive)
O=C(CCl)Nc1cccc(CP(=O)(c2ccccc2)c2ccccc2)c1 | 60.2% (active)
CC(=O)Nc1ccc(NC(=O)COC(=O)c2ccccc2C(=O)c2ccccc2)cc1 | 1.65% (inactive)
COCCNc1nc(-n2nc(C)cc2C)nc2sc3c(c12)CCCC3 | 45.9% (active)
CC(C)CNC(=S)NNC(=O)c1ccccc1OC(F)F | -0.805% (inactive)
CCCCCC(=O)Nc1ccc(C(=O)N/N=C/c2ccc([N+](=O)[O-])cc2)cc1 | 90.2% (active)
CCc1noc(C)c1C(=O)NNC(=O)c1ccc(F)cc1 | -0.408% (inactive)
O=C(NNS(=O)(=O)c1ccccc1)c1cnn(-c2ccc(Cl)cc2)c1C(F)(F)F | 2.88% (inactive)
C=Cn1c(C(=O)O)ccc1-c1ccc(OC)cc1 | -1.21% (inactive)
O=C(/C(=C/c1cccc(Cl)c1)c1nc2ccccc2[nH]1)c1ccccc1 | 349% (active)
CCC(O)CNc1nc(-n2nc(C)cc2C)nc2sc3c(c12)CC(C)(C)OC3 (stereo unspecified) | -0.387% (inactive)
O=C1C(=O)N(CC2COc3ccccc3O2)c2ccccc21 (stereo unspecified) | 2.24% (inactive)
COc1ccc(C(=O)Nc2cc(S(=O)(=O)N3CCCC3)ccc2Cl)cc1 | 0.727% (inactive)
CCOC(=O)Nc1sc(C(=O)N(C)C)c(C)c1C(=O)OCC | -4.31% (inactive)
C=C(C)CNC(=S)Nc1ccc(S(=O)(=O)Nc2cnc3ccccc3n2)cc1 | -2.1% (inactive)
Cc1c(CN2CCC(n3nccc3NC(=O)CCc3ccccc3)CC2)cnn1C | 1.65% (inactive)
CCCC(c1nnnn1C(C)(C)C)N1CCN(Cc2ccccc2)CC1 (stereo unspecified) | -1.39% (inactive)
COCCN(Cc1cc2cc3c(cc2nc1Cl)OCO3)C(=O)c1cccc(C)c1 | 2.77% (inactive)
C=CS(=O)c1sc(Cl)c(N2CCOCC2)c1[N+](=O)[O-] (stereo unspecified) | 97.2% (active)
